From ChEMBL document CHEMBL5154772, “Biological Investigation of a Water-Soluble Isoginkgetin-Phosphate Analogue, Targeting the Spliceosome with In Vivo Antitumor Activity” (J Med Chem, 2022)
Active and inactive are the calls of the source.

Columns and labels:
[1] = Acute toxicity in C57BL/6 mouse assessed as mortality at 500 mg/kg, ip administered as single dose and measured after 15 days; assay type: organism-based; conditions: in vivo, 360 h, time 15 day
Outline: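 Single intraperitoneal injection (100 µL) into female C57BL/6 mice, with IP2 diluted in sterile PBS at 50, 100, 250 or 500 mg/kg; PBS-treated controls. Behaviour watched right after and at 30 min. Body weight followed every 2–3 days for 15 days. Euthanasia criterion was weight loss ≥20%. Liver, spleen and kidney weights taken at day 15.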

[2] = Toxicity in C57BL/6 mouse assessed as change in liver weight at 250 mg/kg, ip administered as single dose and measured after 15 days (reference value: 1.2 to 1.3 g); assay type: organism-based; conditions: in vivo, 360 h, time 15 day
Outline: (§1)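 Female C57BL/6 mice given one IP injection of 100 µL, at 50, 100, 250 or 500 mg/kg in sterile PBS, two mice per dose; PBS-injected controls. Behaviour checked right after and at 30 min. Body weight recorded every 2–3 days for 15 days, then liver, spleen and kidneys weighed.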

MCA-205 = assay: Antitumor activity against mouse wild type MCA-205 cells implanted in C57BL/6 mouse assessed as decrease in tumor growth pretreatment at 2.5 mg/kg,iv administered starting from day 7 post inoculation at five days interval upto 17 days relative to control; assay type: functional, organism-based; conditions: time <= 17.0 day
Outline: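 MCA205 WT fibrosarcoma cells were inoculated subcutaneously into the right flank of female C57BL/6 mice. Dosing was 2.5 mg/kg iv from day 7 post-inoculation, repeated every 5 days until day 17; controls were untreated. Tumor area was recorded every 3–4 days up to ethical limits, and tumor size was measured at killing. Analysis was by one-way ANOVA.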

[3] = Half life in Beagle dog at 26.76 mg/kg, iv administered as single dose measured up to 24 hrs; assay type: ADME, organism-based, Canis lupus familiaris; conditions: in vivo
Outline: (§2)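 Single intravenous dose. Mice were male C57BL/6J, 12 per route; tail-vein blood was collected under sodium heparin, with 3 mice sampled at each pair of times (0.083/2, 0.25/4, 0.5/8, 1/24 h). Dogs were male beagles (n=3); jugular blood was collected under K2 EDTA predose and at 0.083, 0.25, 0.5, 1, 2, 4, 6, 8 and 24 h. Plasma was prepared from the samples.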

[4] = Toxicity in C57BL/6 mouse assessed as change in liver weight at 100 mg/kg, ip administered as single dose and measured after 15 days (reference value: 1.2 to 1.3 g); assay type: organism-based; conditions: in vivo, 360 h, time 15 day; outline: as §1
[5] = Metabolic stability in human liver microsomes assessed as parent compound remaining incubated for 45 mins in absence of NADPH by HPLC-MS/MS analysis; assay type: ADME, Microsome; conditions: read-out: Stability
Outline: (§3)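 Incubation with mouse or human liver microsomes for 45 min, with or without NADPH. Remaining parent compound was quantified over time by HPLC-MS/MS and expressed as % remaining; intrinsic clearance is given in μL/min/mg protein.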

[6] = Half life in C57BL/6J mouse at 0.711 mg/kg, iv administered as single dose measured up to 24 hrs; assay type: ADME, organism-based; conditions: in vivo; outline: as §2
[7] = Toxicity in C57BL/6 mouse assessed as change in liver weight at 50 mg/kg, ip administered as single dose and measured after 15 days (reference value: 1.2 to 1.3 g); assay type: organism-based; conditions: in vivo, 360 h, time 15 day; outline: as §1
[8] = Toxicity in C57BL/6 mouse assessed as change in liver weight at 500 mg/kg, ip administered as single dose and measured after 15 days (reference value: 1.2 to 1.3 g); assay type: organism-based; conditions: in vivo, 360 h, time 15 day; outline: as §1
[9] = Toxicity in C57BL/6 mouse assessed as change in kidney weight at 250 mg/kg, ip administered as single dose and measured after 15 days (reference value: 0.3 g); assay type: organism-based; conditions: in vivo, 360 h, time 15 day; outline: as §1
[10] = Tmax in C57BL/6J mouse at 9.103 mg/kg, ip administered as single dose measured up to 24 hrs; assay type: ADME, organism-based; conditions: in vivo
Outline: (§4)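 Single intraperitoneal dose in male C57BL/6J mice (12 per route). Tail-vein blood was collected under sodium heparin for plasma, with 3 mice sampled at each pair of times: 0.083/2, 0.25/4, 0.5/8 and 1/24 h. F denotes bioavailability.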

[11] = Half life in C57BL/6J mouse at 9.103 mg/kg, ip administered as single dose measured up to 24 hrs; assay type: ADME, organism-based; conditions: in vivo; outline: as §4
[12] = MRT(0 to t) in C57BL/6J mouse at 9.103 mg/kg, ip administered as single dose measured up to 24 hrs; assay type: ADME, organism-based; conditions: in vivo; outline: as §4
[13] = Antitumour activity against mouse wild type MCA-205 cells implanted in C57BL/6 mouse assessed as tumor size by measuring cell killing pretreatment at 2.5 mg/kg, iv administered starting from day 7 post inoculation at five days interval upto 17 days relative to control; assay type: functional; conditions: time <= 17 day
Outline: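 Female C57BL/6 mice (6 weeks old) given subcutaneous MCA205 WT fibrosarcoma in the right flank. 2.5 mg/kg given intravenously on days 7, 12 and 17 after inoculation; untreated controls. Tumour area recorded every 3–4 days until ethical endpoints, then tumour size at killing. Groups compared by one-way ANOVA.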

[14] = Total clearance in C57BL/6J mouse at 0.711 mg/kg, iv administered as single dose measured up to 24 hrs; assay type: ADME, organism-based; conditions: in vivo; outline: as §2
[15] = Metabolic stability in mouse liver microsomes assessed as parent compound remaining incubated for 45 mins in presence of NADPH by HPLC-MS/MS analysis; assay type: ADME, Microsome; conditions: read-out: Stability; outline: as §3
[16] = AUCextra in Beagle dog at 26.76 mg/kg, iv administered as single dose measured up to 24 hrs; assay type: ADME, organism-based, Canis lupus familiaris; conditions: in vivo; outline: as §2
[17] = molecular target: 3',5'-cyclic-AMP phosphodiesterase 4D (Homo sapiens) (UniProt Q08499); assay: Inhibition of PDE4D2 (unknown origin) at 10 uM
Sequence of 3',5'-cyclic-AMP phosphodiesterase 4D (Homo sapiens) (Q08499 whole entry): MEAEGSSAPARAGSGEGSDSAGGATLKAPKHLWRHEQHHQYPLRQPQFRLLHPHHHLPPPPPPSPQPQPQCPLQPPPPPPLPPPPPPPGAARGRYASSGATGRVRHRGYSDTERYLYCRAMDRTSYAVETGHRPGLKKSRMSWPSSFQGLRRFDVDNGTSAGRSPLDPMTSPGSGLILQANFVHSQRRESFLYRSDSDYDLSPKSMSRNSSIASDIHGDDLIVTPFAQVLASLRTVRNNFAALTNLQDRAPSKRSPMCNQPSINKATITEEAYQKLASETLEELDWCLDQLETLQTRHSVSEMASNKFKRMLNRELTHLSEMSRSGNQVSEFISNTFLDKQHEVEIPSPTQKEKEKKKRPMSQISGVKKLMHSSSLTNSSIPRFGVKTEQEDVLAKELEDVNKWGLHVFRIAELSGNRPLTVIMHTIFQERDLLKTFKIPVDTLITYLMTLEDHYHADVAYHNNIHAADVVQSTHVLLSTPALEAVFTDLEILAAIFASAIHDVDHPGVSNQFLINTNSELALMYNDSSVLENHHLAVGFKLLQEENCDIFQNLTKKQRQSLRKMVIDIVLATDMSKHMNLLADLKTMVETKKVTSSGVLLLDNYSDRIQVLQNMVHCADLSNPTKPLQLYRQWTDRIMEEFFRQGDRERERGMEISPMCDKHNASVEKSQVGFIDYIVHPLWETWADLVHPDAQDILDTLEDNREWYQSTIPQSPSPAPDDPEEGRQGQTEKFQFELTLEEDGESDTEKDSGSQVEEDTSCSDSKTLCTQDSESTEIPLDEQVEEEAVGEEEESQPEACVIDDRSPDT
Outline: (§5)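 Single-concentration safety screen at 10 μM across a 47-target panel. GPCRs were run in antagonist mode and enzymes in inhibitor mode.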

[18] = molecular target: Beta-1 adrenergic receptor (Homo sapiens) (UniProt P08588); assay: Antagonist activity at ADRB1 (unknown origin) at 10 uM; assay type: functional; set-up: scale not given: the % may be the effect or the level left; outline: as §5
Sequence of Beta-1 adrenergic receptor (Homo sapiens) (P08588 whole entry, looked up): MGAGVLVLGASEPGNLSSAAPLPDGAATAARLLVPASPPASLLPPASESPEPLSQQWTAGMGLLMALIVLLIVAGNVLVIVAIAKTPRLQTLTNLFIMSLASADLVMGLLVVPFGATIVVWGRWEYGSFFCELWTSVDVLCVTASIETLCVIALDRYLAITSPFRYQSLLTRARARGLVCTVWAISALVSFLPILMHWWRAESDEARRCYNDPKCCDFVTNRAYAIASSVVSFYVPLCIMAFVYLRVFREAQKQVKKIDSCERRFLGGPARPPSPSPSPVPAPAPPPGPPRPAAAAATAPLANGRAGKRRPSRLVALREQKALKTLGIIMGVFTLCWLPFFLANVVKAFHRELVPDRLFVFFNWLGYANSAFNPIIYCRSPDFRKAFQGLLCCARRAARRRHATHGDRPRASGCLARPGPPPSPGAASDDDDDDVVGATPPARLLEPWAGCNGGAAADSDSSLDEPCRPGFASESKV

[19] = Toxicity in C57BL/6 mouse assessed as change in spleen weight at 250 mg/kg, ip administered as single dose and measured after 15 days (reference value: […]); assay type: organism-based; conditions: in vivo, 360 h, time 15 day; outline: as §1
[20] = molecular target: cGMP-inhibited 3',5'-cyclic phosphodiesterase 3A (Homo sapiens) (UniProt Q14432); assay: Inhibition of PDE3A (unknown origin) at 10 uM; outline: as §5
Sequence of cGMP-inhibited 3',5'-cyclic phosphodiesterase 3A (Homo sapiens) (Q14432 whole entry): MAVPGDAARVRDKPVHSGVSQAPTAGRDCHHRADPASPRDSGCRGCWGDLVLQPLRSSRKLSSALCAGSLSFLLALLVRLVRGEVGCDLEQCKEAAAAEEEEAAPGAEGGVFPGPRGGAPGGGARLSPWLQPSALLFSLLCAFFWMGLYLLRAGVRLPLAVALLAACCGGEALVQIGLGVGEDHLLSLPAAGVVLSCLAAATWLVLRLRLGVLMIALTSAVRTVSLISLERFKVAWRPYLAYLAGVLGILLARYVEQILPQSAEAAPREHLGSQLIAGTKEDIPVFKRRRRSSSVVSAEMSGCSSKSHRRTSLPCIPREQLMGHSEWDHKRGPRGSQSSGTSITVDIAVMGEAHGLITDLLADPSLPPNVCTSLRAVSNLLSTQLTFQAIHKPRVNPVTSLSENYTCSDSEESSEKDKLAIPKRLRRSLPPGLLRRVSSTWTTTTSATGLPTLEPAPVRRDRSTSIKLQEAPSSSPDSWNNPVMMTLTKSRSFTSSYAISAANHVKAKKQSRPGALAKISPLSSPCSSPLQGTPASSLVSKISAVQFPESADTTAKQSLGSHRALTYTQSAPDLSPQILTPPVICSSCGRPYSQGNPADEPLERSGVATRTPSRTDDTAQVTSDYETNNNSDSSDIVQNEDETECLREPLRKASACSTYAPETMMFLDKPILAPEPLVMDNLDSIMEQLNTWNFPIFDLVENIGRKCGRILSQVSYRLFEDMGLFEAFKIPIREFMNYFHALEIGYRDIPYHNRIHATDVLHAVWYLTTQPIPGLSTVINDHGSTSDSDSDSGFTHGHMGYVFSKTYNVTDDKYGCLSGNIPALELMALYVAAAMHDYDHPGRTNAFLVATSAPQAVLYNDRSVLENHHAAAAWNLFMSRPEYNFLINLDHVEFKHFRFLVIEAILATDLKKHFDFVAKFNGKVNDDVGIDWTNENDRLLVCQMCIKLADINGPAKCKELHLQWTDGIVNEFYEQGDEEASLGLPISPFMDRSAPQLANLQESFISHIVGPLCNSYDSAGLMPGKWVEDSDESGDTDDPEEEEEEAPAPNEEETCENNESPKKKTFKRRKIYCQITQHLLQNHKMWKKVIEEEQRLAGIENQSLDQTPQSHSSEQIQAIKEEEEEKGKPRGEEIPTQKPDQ

[21] = Plasma protein binding in mouse assessed as unbound fraction at 2 uM by rapid equilibrium dialysis based LC-MS/MS analysis; assay type: ADME, cell-free
Outline: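 Binding was measured at 2 μM in triplicate by rapid equilibrium dialysis (8K MWCO). Quantification was by UPLC-MS/MS on a phenyl column in positive ESI MRM mode (m/z 727>567), with an ammonium formate pH 5 / 1,5-DMHA mobile phase at 50 °C. Both unbound fraction (fu) and % bound are reported.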

[22] = AUC(0 to t) in C57BL/6J mouse at 9.103 mg/kg, ip administered as single dose measured up to 24 hrs; assay type: ADME, organism-based; set-up: time < 24 hrs, dose 9.103 mg/kg, route ip; conditions: in vivo; outline: as §4
[23] = Toxicity in C57BL/6 mouse assessed as change in body weight at 500 mg/kg, ip administered as single dose and measured after 15 days (reference value: 23.5 to 24.2 g); assay type: organism-based; conditions: in vivo, 360 h, time 15 day; outline: as §1

In the case of `COc1ccc(-c2cc(=O)c3c(O)cc(OP(=O)([O-])[O-])c(-c4cc(-c5cc(=O)c6c(O)cc(OP(=O)([O-])[O-])cc6o5)ccc4OC)c3o2)cc1.[Na+].[Na+].[Na+].[Na+]`, the Activity [1] is reported as “Non-Toxic”, the Activity [2] is reported as 0.9 g and the Activity (MCA-205) is reported as “Active”. The half-life [3] was 228 min, the Activity [4] was 1 g and the remaining at 0.75 h [5] was 64.7%. It also gave a half-life [6] of 66 min, an Activity [7] of 1 g and an Activity [8] of 1 g. For the same molecule, the Activity [9] was 0.1 g, the Tmax [10] was 5 min and the half-life [11] was 48 min. The MRT last at 24 h [12] was 42 min, the Activity [13] was 40% and the clearance [14] was 133 mL/min/kg. For the same molecule, the remaining at 0.75 h [15] was 82.3%, the “%AUCextra” value [16] was 0.9% and the inhibition [17] was 87.2%. For the same molecule, the Activity [18] was 35%, the Activity [19] was 0.1 g and the inhibition [20] was 84.8%. It also gave a fraction unbound at 2 µM [21] of 0.02, an AUC(0-t) at 24 h [22] of 982 ng·h/mL and an Activity [23] of 20.4 g.
